Assay results from ChEMBL document CHEMBL5356938, “Enhancing allosteric inhibition of dihydrodipicolinate synthase through the design and synthesis of novel dimeric compounds” (RSC Med Chem, 2023).
pIC50: −log10 of the molar value.

Assays:
[1] = biological target: T1, 4-hydroxy-tetrahydrodipicolinate synthase 1, chloroplastic (Arabidopsis thaliana, UniProt Q9LZX6); test: Inhibition of Arabidopsis thaliana DHDPS1
T1 sequence (Q9LZX6 whole entry): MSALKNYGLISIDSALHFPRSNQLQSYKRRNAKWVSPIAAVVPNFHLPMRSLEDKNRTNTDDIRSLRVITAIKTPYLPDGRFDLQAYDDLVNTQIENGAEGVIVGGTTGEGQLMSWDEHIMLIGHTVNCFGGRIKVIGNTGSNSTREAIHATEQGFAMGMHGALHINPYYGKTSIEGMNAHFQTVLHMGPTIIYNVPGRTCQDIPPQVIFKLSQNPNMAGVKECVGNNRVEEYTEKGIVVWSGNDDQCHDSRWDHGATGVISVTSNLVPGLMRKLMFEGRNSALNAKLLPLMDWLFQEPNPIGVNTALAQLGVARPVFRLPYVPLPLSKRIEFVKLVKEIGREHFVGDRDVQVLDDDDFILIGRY
Procedure, shortened: (§1)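 Coupled DHDPS–DHDPR assay with final 250 mM HEPES pH 8.0, 0.2 mM NADPH, 1 mM pyruvate, 0.125 mM ASA, 0.0009 mM E. coli DHDPR, 0.00008 mM DHDPS, 0.05% Tween 20 and varied inhibitor. Enzymes, pyruvate, buffer and NADPH were held at 30 °C for 12 min, then ASA was added. NADPH oxidation was followed at 340 nm and 30 °C. Initial rates came from the linear A340 slope, run in triplicate, and were used for IC50.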

[2] = Inhibition of Escherichia coli DHDPS using ASA as substrate assessed as NADPH oxidation to NADP+ preincubated with compound for 12 mins in the presence of NADPH followed by substrate addition by UV/Vis spectrophotometric analysis; procedure, shortened: as §1
[3] = biological target: T2, 4-hydroxy-tetrahydrodipicolinate synthase 2, chloroplastic (Arabidopsis thaliana, UniProt Q9FVC8); test: Inhibition of Arabidopsis thaliana DHDPS2; procedure, shortened: as §1
T2 sequence (Q9FVC8 whole entry): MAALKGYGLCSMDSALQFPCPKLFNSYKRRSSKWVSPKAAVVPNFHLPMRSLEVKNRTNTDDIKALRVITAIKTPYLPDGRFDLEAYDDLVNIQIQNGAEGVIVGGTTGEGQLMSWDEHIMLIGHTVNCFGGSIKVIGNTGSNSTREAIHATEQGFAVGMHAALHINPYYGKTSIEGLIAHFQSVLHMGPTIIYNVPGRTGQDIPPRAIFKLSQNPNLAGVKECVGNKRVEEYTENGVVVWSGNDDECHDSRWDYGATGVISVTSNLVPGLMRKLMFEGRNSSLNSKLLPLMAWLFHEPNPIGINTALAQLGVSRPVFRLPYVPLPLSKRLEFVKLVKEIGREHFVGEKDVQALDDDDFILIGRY

Compound | pIC50 [1] | pIC50 [2] | pIC50 [3]
COc1ccc(/C=C2\SC(=O)N(CC(=O)O)C2=O)cc1 | 4.18 | 4.33 | 4.18
CCOC(=O)C(Br)CCC(Br)C(=O)OCC (stereo unspecified) |  | 4.11 | 
COc1ccc(/C=C2\SC(=O)N(C(CCCC(C(=O)O)N3C(=O)S/C(=C\c4ccc(OC)cc4)C3=O)C(=O)O)C2=O)cc1 (stereo unspecified) |  | 4.39 | 
COc1ccc(/C=C2\SC(=O)N([C@H](CC[C@@H](C(=O)O)N3C(=O)S/C(=C\c4ccc(OC)cc4)C3=O)C(=O)O)C2=O)cc1 |  | 4.38 | 
COc1ccc(/C=C2\SC(=O)N([C@H](C[C@@H](C(=O)O)N3C(=O)S/C(=C\c4ccc(OC)cc4)C3=O)C(=O)O)C2=O)cc1 | 4.45 | 5.00 | 4.47
COc1ccc(/C=C2\SC(=O)N([C@@H](CC[C@@H](C(=O)O)N3C(=O)S/C(=C\c4ccc(OC)cc4)C3=O)C(=O)O)C2=O)cc1 (racemic) |  | 4.71 | 
COc1ccc(/C=C2\SC(=O)N([C@H](C[C@H](C(=O)O)N3C(=O)S/C(=C\c4ccc(OC)cc4)C3=O)C(=O)O)C2=O)cc1 (racemic) |  | 4.52 | 
